# Screens as filed in PubChem.
# Hits are enriched below; roughly 3% of the tested compounds scored in any of these assays.
# S100A4 inh HTS – S100A4-myosin IIA interaction inhibition | 0.14% of 360,000 active | P26447 | inhibition, % at 10.7 µM | S100A4/TAMRA-MyoIIA peptide fluorescence polarization;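 active = mean inhibition of at least 70% across replicates, with every replicate also reaching that level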
# Target sequence (P26447 whole entry, looked up): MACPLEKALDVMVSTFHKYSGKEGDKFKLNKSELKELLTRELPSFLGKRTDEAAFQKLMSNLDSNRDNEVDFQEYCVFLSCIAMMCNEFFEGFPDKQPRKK
#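 Assay system: human S100A4 monomer with TAMRA-labelled myosin IIA peptide / Buffer or medium: Calcium-containing HEPES buffer, pH 7.2 / Reagent: TAMRA-labelled myosin IIA heavy-chain peptide probe, 5 nM / Compound: one dose per compound / Timing: polarization read 5 min after assay mix addition, stable 5–60 min / Benchmarks: neutral control DMSO, positive control TFP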
# SIRT5 block – sirtuin-5 (human) deacylase inhibition. Purified SirT5, succinyl-peptide AMC, trypsin-coupled fluorescence. inhibition, % at 15 µM. 1.1% of 330,000 active. Q9NXA8; in the data active = inhibition above about 15%
# Target sequence (Q9NXA8 whole entry, looked up): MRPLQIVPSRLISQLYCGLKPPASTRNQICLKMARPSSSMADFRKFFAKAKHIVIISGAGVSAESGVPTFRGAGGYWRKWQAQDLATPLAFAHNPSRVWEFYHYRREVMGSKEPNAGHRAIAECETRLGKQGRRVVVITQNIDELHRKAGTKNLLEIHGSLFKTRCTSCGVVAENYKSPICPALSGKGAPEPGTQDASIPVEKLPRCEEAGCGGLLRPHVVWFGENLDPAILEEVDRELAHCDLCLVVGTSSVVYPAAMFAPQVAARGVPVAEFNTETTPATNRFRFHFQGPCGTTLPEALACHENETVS
# C2C12 statin – suppression of simvastatin myotoxicity; AID 602340; 0.78% of 330,000 active; C2C12 myotubes + simvastatin, ATP luminescence, 48 h; scaled: DMSO 0, geranylgeraniol control 100; rescue of ATP level, % at 7.49 µM;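 active = mean ATP rescue above about 67%, or every replicate alone reaching that limit, limit read from the data, passing the limit was not always enough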;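 also: myotubes were challenged with 10 µM simvastatin during compound exposure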
# Cneo AK release – Cryptococcus neoformans lysis via adenylate kinase release; AID 651654; C. neoformans lysis, adenylate kinase release luminescence, 4 h; normalised: neutral wells 0, clomiphene wells 100; 0.2% of 360,000 active; lysis activity, % at 15 µM;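 active = mean lysis activity across replicates of at least 80%, whatever share of replicates individually reach that level; inactive = mean lysis activity below 80%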
#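 Test system: log-phase Cryptococcus neoformans yeast cells. Input: 5 × 10^6 yeast cells/mL. Medium: fresh YPD growth medium. Doses: single dose. Incubation: static 4 h at 37 °C with compound, 1 h detection. Measured by: luminescent adenylate kinase detection reagent. Read-out: signal increase indicating cell lysis. Benchmarks: Clomiphene.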
# PGC1a acetyl inh – PGC1a acetylation modulation, inhibitor mode; U2OS PGC1a acetylation, AlphaScreen anti-acetyl-lysine; with virally co-expressed GCN5 acetyltransferase; inhibition, % at 15.6 µM; 0.17% of 350,000 active;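 active = every replicate shows inhibition of at least 40%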;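 also: 0% = neutral control wells and 100% = positive control wells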
# Ecoli rRNA inh – selective bacterial rRNA inhibition in E. coli; GFP signal change (wild-type ribosome), % (test concentration not listed); 1.6% of 350,000 active; E. coli WT GFP vs humanized-ribosome RFP mutants, fluorescence, 24 h; stronger effect = lower value; DMSO median 0, no signal -100;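 active = significant combined selectivity score with lowered wild-type GFP, culture density cut under 30%, mutant RFP and density less affected; inactive = any of these conditions unmet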
# Active calls of the source: *; i = inactive; · = no result shown.
SMILES,S100A4 inh HTS,SIRT5 block,C2C12 statin,Cneo AK release,PGC1a acetyl inh,Ecoli rRNA inh
COc1cc(/C=C2\SC(=O)N(c3ccc(Cl)cc3)C2=O)cc([N+](=O)[O-])c1O,-3,-4,·,·,3,-3
C[C@H](CO)N1C[C@H](C)[C@@H](CN(C)C(=O)c2ccccc2)OCCCC[C@H](C)Oc2ccc(NC(=O)Cc3ccccc3)cc2C1=O,5,-1,·,-3,6,1
CCOC(=O)N(C)C[C@H]1OCc2ccccc2-c2ccccc2C(=O)N([C@H](C)CO)C[C@@H]1C,-7,21*,8,0,-6,2
COc1cc(/C=N/NC(=O)Nc2cccc3nsnc23)cc(OC)c1OC,·,·,·,·,-2,·
Nc1nonc1-n1nnc(C(=O)N/N=C/c2ccc(O)cc2)c1COc1ccc(F)cc1,-1,-4,7,1,-8,-24*
O=C1C=C(c2cccs2)CC(c2cccs2)C1n1cnc([N+](=O)[O-])c1 (centres undefined),·,·,0,3,6,·
Cc1ccc(S(=O)(=O)Nc2ccc3c(c2)CC(=O)N([C@H](C)CO)C[C@@H](C)[C@@H](CN(C)S(C)(=O)=O)O3)cc1,46,0,4,-1,-8,1
C[C@H](O)C#Cc1cnc2c(c1)C(=O)N([C@H](C)CO)C[C@H](C)[C@@H](CN(C)Cc1cccc(C(=O)O)c1)O2,-2,·,9,2,-2,8
C[C@H](CO)N1C[C@H](C)[C@H](CN(C)C(=O)Nc2ccc(F)cc2)Oc2ccc(NC(=O)C3CCCCC3)cc2CC1=O,-1,0,-10,-11,11,2
O=C1c2ccccc2C(c2nnnn2Cc2ccccc2)N1Cc1ccco1 (centres undefined),-5,15*,·,·,·,-12
O=C(Nc1cnn(Cc2ccccc2)c1)c1cc2nc(-c3ccco3)cc(C(F)(F)F)n2n1,·,·,125*,0,0,·
Cc1ccc(S(=O)(=O)Nc2ccc3c(c2)CC(=O)N([C@H](C)CO)C[C@H](C)[C@@H](CN(C)Cc2ccc(Cl)c(Cl)c2)O3)cc1,-20,1,145*,3,-6,1
COc1ccc(/C=N/NC(=S)NCCc2ccccc2)cc1,-6,-5,4,11,4,-22*
O=C1C=C(c2cccc(Cl)c2)C[C@@H](c2ccc3c(c2)OCO3)C1,-1,-3,134*,-4,-7,-9
COc1cc(/C=N/NC(=O)c2cc(-c3cccn3C)n[nH]2)cc(OC)c1OC,·,·,·,-2,·,·
COc1ccccc1N(CC(=O)N1CCCCCC1)S(=O)(=O)c1ccc(C)cc1,-2,1,91*,-1,3,-13
COc1ccc2[nH]cc(CCNC(=O)C3CC(=O)N(c4ccc(Cl)cc4)C3)c2c1 (centres undefined),-2,0,4,-1,8,-24*
C[C@@H]1CCCCO[C@H](CN(C)C(=O)C2CCCCC2)[C@H](C)CN([C@H](C)CO)C(=O)c2cc(NS(=O)(=O)c3ccccc3)ccc2O1,-14,7,89*,-1,-7,-7
COc1ccc(S(=O)(=O)N(C)C[C@@H]2Oc3c(NS(C)(=O)=O)cccc3C(=O)N([C@H](C)CO)C[C@H]2C)cc1,4,-6,·,3,-7,-6
CCOC(=O)C1(Cc2ccccc2)CCCN(C(=O)C=C(C)C)C1 (centres undefined),1,1,7,4,5,-7
C[C@@H]1CCCCO[C@H](CN(C)CC2CCCCC2)[C@H](C)CN([C@H](C)CO)C(=O)c2cc(NC(=O)Nc3ccc(C(F)(F)F)cc3)ccc2O1,-13,100*,·,-1,-10,i
CCCS(=O)(=O)N1CCN(C2CCC(C)CC2)CC1 (centres undefined),-3,-3,-8,0,-7,16
CC(=O)N(C)C[C@H]1Oc2cc(C3=CCCCC3)ccc2S(=O)(=O)N([C@H](C)CO)C[C@H]1C,·,·,-23,·,-12,-2
CCc1cccc(NC(=O)CCc2c(C)nn(-c3ccc(N4CCCCC4)nn3)c2C)c1,-4,-2,1,-1,3,-32*
COc1ccc2c(c1)c(C(=O)OCCN(C)C)c(C)n2C,·,·,105*,-1,9,·
SMILES,S100A4 inh HTS,SIRT5 block,C2C12 statin,Cneo AK release,PGC1a acetyl inh,Ecoli rRNA inh
CNC[C@@H]1Oc2ccc(NC(=O)Cc3ccccc3)cc2C(=O)N([C@H](C)CO)C[C@H]1C,-5,4,-3,46,10,1
Cc1noc(C)c1S(=O)(=O)Nc1ccc2c(c1)CC(=O)N([C@@H](C)CO)C[C@H](C)[C@H](CN(C)Cc1ccccc1)O2,3,-4,11,-1,·,-2
CN(c1cccc(NS(=O)(=O)c2cccs2)c1)S(C)(=O)=O,·,·,4,1,51*,·
CN(C)CC(=O)N[C@@H]1CC[C@H](CC(=O)NCc2ccccc2F)O[C@H]1CO,-3,-3,2,1,3,0
S=C(Nc1ccccc1)N1CCCCCCC1,2,-3,·,·,·,9
O=C(Nc1ccc(Nc2ccccc2)cc1)c1ccc(Cl)cc1[N+](=O)[O-],1,4,-32,5,2,-27*
CCN(C(=O)CN1C(=O)S/C(=C\c2cccc(OC)c2)C1=O)C1CCS(=O)(=O)C1 (centres undefined),0,16*,8,1,4,9
NC(=O)/C=C\C(=O)Nc1cccc(C(F)(F)F)c1,3,3,-15,12,-38,1
Cc1nc([N+](=O)[O-])cn1CC(O)c1ccc(-c2ccccc2)cc1 (centres undefined),-5,-5,·,0,16,-45*
CCC(=O)Nc1ccc2c(c1)C(=O)N(C)[C@@H]1CC[C@@H](CC(=O)NC3CCCC3)O[C@H]1CO2,-4,0,2,-1,4,3
O=C(Nc1ccccn1)c1ccc(Cl)c(S(=O)(=O)N2CCc3ccccc32)c1,-14,2,-6,1,4,-28*
Cc1ccc(-c2c[n+](CC(=O)Nc3ccc(C)cc3C)c3n2CCC3)cc1,-4,·,1,2,2,-33*
CCCCN(C)S(=O)(=O)c1ccc(C(=O)Nc2nnc(-c3ccco3)o2)cc1,-1,-2,-17,-2,-8,-33
